Source: PubChem BioAssay (several laboratories)
Compounds with a hit are over-represented: about 1.7% of the library has one in this group of screens.
Rpn11 inh = Rpn11 (human) deubiquitinase inhibition; human 26S proteasome, Ub4-pepOG fluorescence polarization; 20S core pre-blocked with epoxomicin; actives 0.59% (n = 360,000); O00487; inhibition, % at 20 µM;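 active = inhibition at 20 µM, scaled to each plate's controls, above about 33%, limit read from the data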
Target sequence (O00487 whole entry, looked up): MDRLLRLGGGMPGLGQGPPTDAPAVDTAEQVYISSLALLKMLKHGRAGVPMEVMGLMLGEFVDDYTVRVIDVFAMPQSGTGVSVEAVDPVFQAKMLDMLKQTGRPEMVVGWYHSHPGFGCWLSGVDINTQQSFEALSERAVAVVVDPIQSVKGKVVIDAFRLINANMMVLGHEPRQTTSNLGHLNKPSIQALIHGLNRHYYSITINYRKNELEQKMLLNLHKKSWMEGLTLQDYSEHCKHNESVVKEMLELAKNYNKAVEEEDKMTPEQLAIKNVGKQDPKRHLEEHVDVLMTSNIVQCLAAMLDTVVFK
HNF4A DNA FP = change in binding of human HNF4 alpha to DNA. activity change, % at 10 µM. P41235. HNF4a-FITC DNA binding, fluorescence polarization, 1 h. AID 1224865. actives 0.3% (n = 360,000); in the data active = activity change above about 30%, passing the limit was not always enough
CSN deneddyl inh = inhibitors of human CSN-mediated cullin deneddylation. actives 0.38% (n = 360,000). inhibition, % at 12.5 µM. Q92905. Purified CSN, SCF-Nedd8-OG deneddylation, fluorescence polarization. AID 651999;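 active = pattern-corrected inhibition above about 35%, with an unprinted fluorescence ratio check between 0.5 and 1.5, limit read from the data, passing the limit was not always enough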
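Assay system: HEK293T-derived human Csn5 enzyme; quantity: 0.24 nM enzyme; medium: Tris/NaCl/DTT buffer, pH 7.5; also added: substrate SCFSkp2-Nedd8OG, 10 nM; doses: 12.5 µM compound; schedule: 90 min reaction at room temperature; signal: FP; read-out: % inhibition of substrate cleavage by Csn5; benchmarks: substrate-only high control, full reaction low control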
TPT1 inhibitor = C. albicans TPT1 enzyme inhibition; inhibition, % at 5 µM; recombinant caTPT1, FP RNA substrate dephosphorylation; actives 0.81% (n = 300,000); AID 1962;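 active = inhibition above the mean of all tested compounds plus 3 SD, set per screening campaign, cut at about 24% in these data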
IDE inh = inhibits human insulin-degrading enzyme in HEK cells; actives 0.41% (n = 320,000); FAbetaB cleavage, fluorescence polarization; inhibition, % at 5.59 µM; AID 434962;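 active = percent inhibition above the average of all tested compounds plus 3 SD, set per screening campaign, cut at about 16% in these data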;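 also: IDE supplied by intact live HEK cells; FP after avidin binding of uncleaved biotin substrate so inhibition keeps polarization high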
IDE cell activ = IDE (human) activation, cell-based; activation, % at 5.96 µM; HEK cells, FAbeta-B cleavage, fluorescence polarization; 0% vehicle, 100% cell-free pure enzyme wells; actives 0.073% (n = 340,000); P14735;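 active = activation above the mean of all tested compounds plus 3 SD, set per screening campaign, cut at about 17% in these data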
Large screens that a line does not name were inactive.

COc1ccc(CNc2ncnc3c2[nH]c2ccccc23)cc1	IDE inh 60 (no result: IDE cell activ)
CCOC(=O)c1c(NC(=O)CC2Nc3ccccc3NC2=O)sc(C)c1C (stereo not given)	HNF4A DNA FP 52
O=C(Nc1ccc(C(=O)O)cc1)/C(=C\c1ccc2c(c1)OCO2)NC(=O)c1ccccc1Cl	none (no result: TPT1 inhibitor, IDE inh, IDE cell activ)
COc1cc(OC)c2c(O)c3c(c(-c4c5c(c(O)c6c(OC)cc(OC)cc46)CO[C@@H](C)[C@H]5O)c2c1)[C@H](O)[C@H](C)OC3	Rpn11 inh 72
CCCCn1nc(C(=O)Nc2cc(C(F)(F)F)ccc2N2CCOCC2)ccc1=O	none (no result: TPT1 inhibitor)
CN(C)CCCN1C(=O)c2cccc3c(Br)ccc(c23)C1=O	none
C[C@@H](N)C(=O)NC[C@H]1O[C@@H](n2cnc3c(N)ncnc32)[C@H](O)[C@@H]1O	none (no result: TPT1 inhibitor, IDE inh)
CCCCCCCCCC(=O)O	none (no result: TPT1 inhibitor)
Cc1cc(-c2ccc(Br)s2)nc(-n2cccc2)n1	HNF4A DNA FP 50 (no result: TPT1 inhibitor, IDE inh)
COc1cccc2cc(-c3ccnc(=S)[nH]3)oc12	IDE inh 39 (no result: Rpn11 inh, HNF4A DNA FP, CSN deneddyl inh, IDE cell activ)
NC(CO)c1cn([C@@H](CCC(=O)O)C(=O)N2CCNCC2)nn1 (stereo not given in full)	IDE cell activ 22
COc1cccc(OC)c1-c1nn2c(-c3cc(-c4ccccc4)n[nH]3)nnc2s1	HNF4A DNA FP 225
CCOc1ccc(NC(=O)C2CCCN(C)C2)cc1 (stereo not given)	none
C[C@H](CO)N1C[C@H](C)[C@H](CN(C)C)Oc2ccc(NS(=O)(=O)c3ccc(F)cc3)cc2CC1=O	none (no result: TPT1 inhibitor)
CCCC(=O)N1CCN(c2nc3ccc(Br)cc3s2)CC1	none
Cc1ccc(S(=O)(=O)N2CCCOC2CNC(=O)C(=O)NC2CCCCC2)cc1 (stereo not given)	none
O=C1c2ccccc2C(=O)N1CCCCN(C(=O)c1ccco1)c1ccc(Cl)cc1	none
Cc1cccc(C)c1-n1c(C)nn(-c2ncc(C(F)(F)F)cc2Cl)c1=O	none
Cc1cccc(NC(=S)N/N=C2\CC(C)(C)Oc3ccc(O)cc32)c1	HNF4A DNA FP 36
CCCOc1ncnc2c1[nH]c1ccc(C)cc12	IDE inh 37 (no result: Rpn11 inh, HNF4A DNA FP, CSN deneddyl inh, IDE cell activ)
COC(=O)c1c(NC(C)=O)sc2c1CCCCC2	CSN deneddyl inh 104
Cc1ccc(S(=O)(=O)N2CCOCC2)cc1C(=O)Nc1ccc(-c2cn3ccsc3n2)cc1	IDE inh 20
N#Cc1ccccc1S(=O)(=O)N1CCN(C(=O)C2CCC2)CC1	none
O=C(O)c1ccc(-n2c(-c3cc(-c4ccco4)[nH]n3)n[nH]c2=S)cc1	CSN deneddyl inh 42
COC(=O)c1c(NC(=O)CC2Nc3ccccc3NC2=O)sc(C)c1C (stereo not given)	HNF4A DNA FP 45
Cc1ccnc(SCc2ccc(C(=O)O)cc2)n1	HNF4A DNA FP 69
O=C(Nc1cccc(-c2nc3ncccc3o2)c1)c1sc2ccccc2c1Cl	HNF4A DNA FP 43
COc1ccc(Cl)cc1Cn1c(C)c(C(=O)NCc2cccc(Cl)c2)sc1=O	none (no result: TPT1 inhibitor, IDE inh, IDE cell activ)
COc1cc(/C=N/NC(=O)Cc2ccc(Br)cc2)cc(OC)c1O	none
CSCC[C@H](NC(=O)Cc1c(C)c2cc3c(C)c(C)oc3cc2oc1=O)C(=O)N[C@@H](C(=O)O)c1ccccc1	none (no result: TPT1 inhibitor, IDE inh, IDE cell activ)
CCOc1ncnc2c1[nH]c1ccccc12	IDE inh 18
O=C(O)c1cc(O)c2c(c1)[C@H]([C@H]1c3cc(C(=O)O)cc(O)c3C(=O)c3c(O[C@@H]4O[C@H](CO)[C@@H](O)[C@H](O)[C@H]4O)cccc31)c1cccc(OC3O[C@H](CO)[C@@H](O)[C@H](O)[C@H]3O)c1C2=O (stereo not given in full)	TPT1 inhibitor 75
O=C(Nc1cccc(-c2nc3ncccc3o2)c1)c1sc2cc(Cl)ccc2c1Cl	Rpn11 inh active, HNF4A DNA FP 176
Cc1cccc(/C=C(\C(=O)C(=O)O)c2ccc3ccccc3n2)c1	none
CC(C)[C@H]1CN=C2N(C[C@H](C)NC(=O)CCC3CCCCC3)[C@H](Cc3ccc(O)cc3)CN21	CSN deneddyl inh 74
